The values that follow come from ChEMBL document CHEMBL2086336, “Small molecule suppression of carbapenem resistance in NDM-1 producing Klebsiella pneumoniae” (ACS Med Chem Lett, 2012).

Active and inactive are the calls of the source.

What is called MIC is the lowest concentration found to suppress growth. Lower therefore signals greater potency.

In data set [1] the test system is Klebsiella pneumoniae. In words: Antibacterial activity against Klebsiella pneumoniae BAA 2146 expressing NDM-1 after 16 hrs by broth microdilution technique. Particulars: BAA 2146, 16 h. It counts as functional. In a few lines: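 MIC of the 2-AI compound alone, determined by modified broth microdilution in cation-adjusted Mueller Hinton broth (CAMHB).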
(In broth dilution the organism is exposed to a series of concentrations in liquid medium.)

Data set [2] deals with Klebsiella pneumoniae. In words: Potentiation of imipenem antibacterial activity against Klebsiella pneumoniae BAA 2146 expressing NDM-1 assessed as reduction in imipenem MIC at 50 uM after 16 hrs by broth microdilution technique. It counts as functional. In a few lines:
(§1)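 Modified broth microdilution: imipenem or meropenem MIC measured in CAMHB supplemented with a fixed concentration of the 2-AI compound. Fold reduction is taken against the carbapenem MIC without compound.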

For data set [3], the system named is Klebsiella pneumoniae. The experiment in a line: Potentiation of meropenem antibacterial activity against Klebsiella pneumoniae BAA 2146 expressing NDM-1 assessed as reduction in meropenem MIC at 50 uM after 16 hrs by broth microdilution technique. Format: functional, organism-based. In a few lines: as §1
Data set [4] relates to Klebsiella pneumoniae. The experiment in a line: Potentiation of carbapenem antibacterial activity against Klebsiella pneumoniae BAA 2146 expressing NDM-1 assessed as reduction in carbapenem MIC at 50 uM after 16 hrs by broth microdilution technique. It counts as functional. In a few lines: (§2)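 Modified broth microdilution in cation-adjusted Mueller Hinton broth. The adjuvant's own MIC is measured first in CAMHB. Antibiotic MICs (imipenem/meropenem, or cefotaxime for the ESBL strain) are then determined in CAMHB supplemented with the 2-aminoimidazole at a fixed concentration of ≤30% of its own MIC. Reduction is reported as fold change versus the antibiotic MIC without adjuvant.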

The subject of data set [5] is Klebsiella pneumoniae. The experiment in a line: Antibacterial activity against Klebsiella pneumoniae BAA 2146 expressing NDM-1 assessed as intact to permeabilized cell membrane ratio at 50 uM after 1 hr by SYTO9/PI-based fluorimetry relative to control. It counts as functional. In a few lines:
(§3)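 Membrane damage was measured by Baclight assay after 1 h exposure of the NDM-1 strain to compound. The intact/permeabilized membrane ratio is expressed as % of DMSO-only treated control bacteria.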

The subject of data set [6] is Klebsiella pneumoniae. The experiment in a line: Potentiation of meropenem antibacterial activity against Klebsiella pneumoniae BAA 2146 expressing NDM-1 assessed as reduction in meropenem MIC at 30 uM after 16 hrs by broth microdilution technique. It counts as functional. In a few lines: as §1
The subject of data set [7] is Klebsiella pneumoniae. In words: Potentiation of imipenem antibacterial activity against Klebsiella pneumoniae BAA 2146 expressing NDM-1 assessed as reduction in imipenem MIC at 30 uM after 16 hrs by broth microdilution technique. Format: functional. The essentials:
as §1

Data set [8] concerns Klebsiella pneumoniae. The experiment in a line: Antibacterial activity against Klebsiella pneumoniae BAA 2146 expressing NDM-1 assessed as intact to permeabilized cell membrane ratio at 30 uM after 1 hr by SYTO9/PI-based fluorimetry relative to control. It counts as functional. The essentials: as §3
Data set [9] relates to Klebsiella pneumoniae. In words: Potentiation of imipenem antibacterial activity against Klebsiella pneumoniae BAA 2146 expressing NDM-1 assessed as increase in log reduction in CFU of imipenem at 30 uM at 4 to 16 hrs relative to control. It counts as functional, organism-based. The essentials:
(§4)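 Time-kill: cultures grown in CAMHB with imipenem (2–32 μg/mL) with or without 30 μM compound. Bacteria were plated at time points up to 16 h and viable CFU enumerated. Log reduction in CFU/mL is relative to untreated control; ≥2 log₁₀ drop versus antibiotic alone counted as synergy.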

Data set [10] relates to Klebsiella pneumoniae. In words: Potentiation of imipenem antibacterial activity against Klebsiella pneumoniae BAA 1705 expressing KPC-2 assessed as reduction in imipenem MIC at 30 uM after 16 hrs by broth microdilution technique. It counts as functional. In a few lines: as §2
Data set [11] deals with Klebsiella pneumoniae. The experiment in a line: Potentiation of imipenem antibacterial activity against Klebsiella pneumoniae BAA 2146 expressing NDM-1 assessed as reduction in imipenem MIC at 40 uM after 16 hrs by broth microdilution technique. It counts as functional.
Data set [12] can be described thus: Hemolytic activity against defibrinated sheep blood after 1 hr by UV-spectrophotometry. Format: ADME, tissue-based, Ovis aries. Conditions: read-out: HD50. The essentials:
(§5)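 Hemolysis was tested on mechanically defibrinated sheep blood. Lysis is expressed relative to a positive control. HD₅₀ is the concentration lysing 50% of cells versus that control.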

The test system of data set [13] is Klebsiella pneumoniae. The experiment in a line: Potentiation of cefotaxime antibacterial activity against Klebsiella pneumoniae ATCC 700603 expressing extended spectrum beta-lactamase assessed as reduction in cefotaxime MIC at 30 uM after 16 hrs by broth microdilution technique. It counts as functional. The essentials:
as §2

In data set [14] the test system is Klebsiella pneumoniae. The experiment in a line: Antibacterial activity against Klebsiella pneumoniae BAA 2146 expressing NDM-1 assessed as reduction in CFU at 30 uM after 16 hrs relative to control. Format: functional, organism-based. In a few lines: as §4
Data set [15] in a line: Hemolytic activity against defibrinated sheep blood at 30 uM after 1 hr by UV-spectrophotometry relative to control. It counts as ADME, tissue-based, Ovis aries. Particulars: read-out: Activity. The essentials:
as §5

For data set [16], the system named is Klebsiella pneumoniae. The experiment in a line: Potentiation of imipenem antibacterial activity against Klebsiella pneumoniae BAA 2146 expressing NDM-1 assessed as decreased regrowth at 30 uM at 4 to 16 hrs relative to control. Format: functional, organism-based. The essentials: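 Time-kill: K. pneumoniae BAA-2146 (NDM-1) grown in CAMHB with imipenem (2, 8 or 32 μg/mL in figure; 16 and 4 μg/mL also reported) with or without additive at 30 μM. Viable CFU counted by plating at time points up to 16 h; log reduction in CFU/mL versus untreated control. Synergy defined as ≥2 log10 CFU decrease versus antibiotic alone.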

Regarding `CC(C)(C)c1ccc(-c2c[nH]c(N)n2)cc1.Cl`, the lowest concentration to inhibit growth in the data set with Klebsiella pneumoniae [1] (MIC) was 200 µM.
Still for that read-out and setting: the result for `CCCCCc1ccc(-c2c[nH]c(N)n2)cc1.Cl` reads 100 µM; that for `CCCCCCc1ccc(-c2nc(N)[nH]c2CCC)cc1.Cl`, 100 µM.
Regarding `CCCCCCc1ccc(-c2nc(N)[nH]c2-c2ccccc2)cc1.Cl`, the result in the data set on Klebsiella pneumoniae [2] and in the data set with Klebsiella pneumoniae [3] was inactive. Further, the MIC in the data set on Klebsiella pneumoniae [1] is > 200 µM.
On to `CCCCCCCc1ccc(-c2c[nH]c(N)n2)cc1.Cl`, for which the “fold change (FC)” value in the data set on Klebsiella pneumoniae [4] amounted to 2. Also, the Activity in the data set on Klebsiella pneumoniae [5] was 21.2%. Also, the MIC against Klebsiella pneumoniae [1] is 200 µM.
In the case of `CCCCc1ccc(-c2c[nH]c(N)n2)cc1.Cl`, the lowest concentration to inhibit growth in the data set on Klebsiella pneumoniae [1] (MIC) was 200 µM.
Consider `CCCCCCc1ccc(-c2nc(N)[nH]c2CC(C)C)cc1.Cl`, for which the result in the data set on Klebsiella pneumoniae [2] and with Klebsiella pneumoniae [3] was inactive. In the data set with Klebsiella pneumoniae [1], this compound registered a minimum inhibitory concentration (MIC) of 200 µM.
Regarding `CCCCCCc1ccc(-c2nc(N)[nH]c2CCCCCC)cc1.Cl`, the “fold change (FC)” value with Klebsiella pneumoniae [6] is 2. Besides, in the data set on Klebsiella pneumoniae [7] (50 uM, in the assay text read “at 50 uM” for “at 30 uM”), the result was inactive. Besides, the MIC against Klebsiella pneumoniae [1] was > 200 µM. For the same compound, the Activity with Klebsiella pneumoniae [8] is reported as 8.13%.
For `CCCCCCc1ccc(-c2nc(N)[nH]c2-c2ccc3ccccc3c2)cc1.Cl`, the outcome with Klebsiella pneumoniae [2] and with Klebsiella pneumoniae [3] was inactive. The MIC against Klebsiella pneumoniae [1] is > 200 µM.
Turning to `Cl.Nc1nc(-c2ccc(-c3ccccc3)cc2)c[nH]1`, in the data set on Klebsiella pneumoniae [1], the MIC was > 200 µM.
As to `CCCCCCc1ccc(-c2nc(N)[nH]c2Cc2ccccc2)cc1.Cl`, the outcome in the data set on Klebsiella pneumoniae [2] and in the data set on Klebsiella pneumoniae [3] was inactive. Besides, the MIC in the data set with Klebsiella pneumoniae [1] is > 200 µM.
As for `CCCCCCc1ccc(-c2c[nH]c(N)n2)cc1.Cl`, the “fold change (FC)” value turned out to be 256 in the data set with Klebsiella pneumoniae [2]; 16 with Klebsiella pneumoniae [10]; 16 in the data set on Klebsiella pneumoniae [6]; 64 with Klebsiella pneumoniae [11]; 16 in the data set with Klebsiella pneumoniae [7]; 8 in the data set with Klebsiella pneumoniae [13]. Also, the result in the data set with Klebsiella pneumoniae [9] and in the data set on Klebsiella pneumoniae [16] was Active. Also, the HC50 at 1 h in data set [12] was > 500 µM. In the data set on Klebsiella pneumoniae [14], the outcome was inactive. In the data set on Klebsiella pneumoniae [1], this compound returned an MIC of 100 µM. The hemolysis at 1 h, 30 µM in data set [15] amounted to 2.5%. Besides, the Activity in the data set with Klebsiella pneumoniae [8] is recorded as 8.5%.
Regarding `CCCCCCc1ccc(-c2nc(N)[nH]c2C)cc1.Cl`, the “fold change (FC)” value in the data set on Klebsiella pneumoniae [6] and with Klebsiella pneumoniae [7] was 8 in each case. This compound registered an MIC against Klebsiella pneumoniae [1] of 100 µM.
